Bioassay records from PubChem BioAssay.
Most compounds without a hit are left out; they make up all but 2.8% or so of the library.
PAFAH1B2 inh – PAFAH1B2 (human) inhibition; inhibition, % at 3.39 µM; recombinant PAFAH1B2, FP-rhodamine activity probe, fluorescence polarization; P68402; 340,000 tested, 1.2% active;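 active means inhibition above the mean of all tested compounds plus 3 SD, cut at about 24% in these data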;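 further: 0% = enzyme with DMSO and 100% = wells lacking PAFAH1B2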
PAFAH1B3 inh – inhibitors of human PAFAH1B3; Q15102; recombinant PAFAH1B3, FP-rhodamine probe, fluorescence polarization; inhibition, % at 3.39 µM; 340,000 tested, 0.28% active;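 active means inhibition above the screen-wide average of all tested compounds plus 3 SD, cut at about 25% in these data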;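 further: 0% = enzyme with DMSO only and 100% = wells lacking PAFAH1B3 protein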
pPAFAH FP inh – inhibitors of human plasma PAF acetylhydrolase (pPAFAH). 330,000 tested, 1.5% active. inhibition, % at 3.39 µM. recombinant pPAFAH, FP-rhodamine probe fluorescence polarization. Q13093;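 active means inhibition above the mean inhibition across the screen plus 3 SD, cut at about 25% in these data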;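 further: inhibitors block binding of the rhodamine activity-based probe so polarization drops; 0% = enzyme with DMSO and 100% = wells lacking pPAFAH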
Target sequence (Q13093 whole entry, looked up): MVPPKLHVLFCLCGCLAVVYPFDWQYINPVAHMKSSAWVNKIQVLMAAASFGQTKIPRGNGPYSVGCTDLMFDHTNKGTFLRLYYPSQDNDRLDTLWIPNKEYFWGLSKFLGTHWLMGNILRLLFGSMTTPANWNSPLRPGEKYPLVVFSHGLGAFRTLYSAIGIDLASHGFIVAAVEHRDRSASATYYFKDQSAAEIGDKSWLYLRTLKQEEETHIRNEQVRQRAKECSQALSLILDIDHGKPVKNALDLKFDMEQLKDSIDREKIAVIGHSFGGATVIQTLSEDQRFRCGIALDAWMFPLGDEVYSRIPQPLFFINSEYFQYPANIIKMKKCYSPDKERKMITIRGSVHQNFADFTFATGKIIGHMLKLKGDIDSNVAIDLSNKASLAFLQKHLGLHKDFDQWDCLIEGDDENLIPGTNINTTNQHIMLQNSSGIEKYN
HTRA1 inh – inhibitors of human serine peptidase HTRA1. Q92743. recombinant HTRA1, FP-rhodamine activity-based probe, fluorescence polarization. inhibition, % at 5.96 µM. 340,000 tested, 0.5% active. AID 504803; in the data active means inhibition above about 36%;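 further: 0% = enzyme with DMSO and 100% = wells lacking enzyme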
PAFAH2 FP inh – inhibitors of human PAFAH2; 340,000 tested, 0.99% active; recombinant PAFAH2, FP-rhodamine activity probe, fluorescence polarization; inhibition, % at 3.39 µM;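 active means inhibition above the mean over all tested compounds plus 3 SD, cut at about 30% in these data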;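 further: inhibitors block probe labeling of enzyme so polarization drops; 0% = enzyme with DMSO and 100% = wells lacking PAFAH2 protein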
mABHD4 FP – inhibits mouse alpha/beta hydrolase domain 4. Q8VD66. purified mABHD4, FP-Rh probe fluorescence polarization. inhibition, % at 8.92 µM. 370,000 tested, 0.54% active. AID 720543;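 active means inhibition exceeding the mean over every tested compound plus 3 SD, cut at about 30% in these data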;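 further: 0% = plate median of compound wells and 100% = S159A mutant with DMSO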
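system = mouse ABHD4 enzyme, wild type | medium = HEPES pH 7.0, NaCl, Pluronic buffer | also added = FP-Rh probe | incubation = Enzyme–compound pre-incubation 45 min, then probe 60 min, both 25 °C | technique = fluorescence polarization, excitation 525 nm, emission 598 nm, BODIPY TMR filters | controls = S159A mutant high control, sample median low control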
PAFAH1B3 conf FP – confirmation of human PAFAH1B3 inhibitors. shares compounds with PAFAH1B3 inh. recombinant PAFAH1B3, FP-Rh activity-based probe, fluorescence polarization. inhibition, % at 3.39 µM. 390 tested, 30% active;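 active means average inhibition over triplicate runs above the hit cutoff set in the earlier primary screen, cut at about 25% in these data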;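 further: 0% = enzyme with DMSO and 100% = wells lacking PAFAH1B3 protein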
* = called active by the depositor; . = not tested or not shown; ! = a repeat was not active.

SMILES	PAFAH1B2 inh	PAFAH1B3 inh	pPAFAH FP inh	HTRA1 inh	PAFAH2 FP inh	mABHD4 FP	PAFAH1B3 conf FP
Cn1c2c(c3ccccc31)CCSC2=O	3	26*	-1	1	-6	4	24
CCOC(=O)c1sc(NC(=O)Nc2ccccc2)cc1C	13	27*	2	-27	-19	-4	18
COc1ccc(/C=N/NC(=O)c2ccc(C)cc2)cc1CN1CCN(c2ccc(F)cc2)CC1	3	2	-10	-6	-8	.	.
O=c1c(O[C@@H]2O[C@H](CO)C(O)C2O)c(-c2ccc(O)c(O)c2)oc2cc(O)cc(O)c12 (stereo partly specified)	11	26*	-2	6	-16	.	25
Clc1cccc(CSc2ncnc3sc4c(c23)CCCC4)c1	.	.	.	.	.	0	.
Cc1nnc(N2C(=O)c3cccc4c([N+](=O)[O-])ccc(c34)C2=O)s1	3	29*	1	18	-5	9	23
O=C1SC(SCc2ccccc2)=N/C1=C\c1ccc(C(=O)O)cc1	12	-5	6	-2	28	8	.
CC1(C)CC(=O)C2=C(C1)NC1=C(C(=O)c3ccccc31)C2c1cccnc1 (stereo unspecified)	2	7	7	10	1	16	.
CCOC(=O)N1CCN(C(=O)C[C@H]2C[C@@]3(C(=O)OC)C(=C[C@H](C(C)C)O[C@@H]3C3CC3)N(Cc3ccco3)C2=O)CC1	.	.	.	.	.	2	.
C=CCN1C(=O)[C@H](CC(=O)N2CCCCC2)[C@@]2(C(=O)OCC)CCCC=C12	.	.	.	.	.	2	.
Cc1ccc(NS(=O)(=O)c2ccc3c(c2)NC(=O)CO3)c(C)c1	1	5	23	-7	1	-3	.
COc1cc2sc3cc(NCCCN4CCOCC4)ccc3c(=O)c2cc1OC	5	28*	8	-11	11	0	11
CCCC[C@H]1C2CC(OC(=O)Nc3ccccc3C)C(C2)[C@H]2CCCCN21 (stereo partly specified)	.	.	.	.	.	4	.
COc1ccc(N2CCN(c3ncnc4c3[nH]c3ccccc34)CC2)cc1	-1	3	17	-2	4	11	.
Cc1cccc(OC(C)CCN2CCC(C(O)(c3ccccc3)c3ccccc3)CC2)c1 (stereo unspecified)	.	.	.	.	.	2	.
CCOc1ccc(-c2csc(/C(C#N)=C\c3ccc(O)c([N+](=O)[O-])c3)n2)cc1	14	35*	21	2	19	3	22
O=c1[nH]c(Nc2ccccc2)cc2cc(Br)ccc12	16	61*	16	5	18	22	14
CCN(CC)C(=O)[C@H]1C[C@H](CC(=O)NCC23CC4CC(CC(C4)C2)C3)C(=O)N2CCc3c([nH]c4cc(-c5ccco5)ccc34)[C@]12C	3	6	-1	1	-3	5	.
O=c1c(O)c(-c2ccc(O)cc2)oc2cc(O)cc(O)c12	11	30*	21	2	2	10	24
O=C(CSc1nc2ccsc2c(=O)n1CC1CCC(C(=O)O)CC1)c1ccc(Cl)cc1 (stereo unspecified)	16	27*	3	-11	6	-13	4
C[C@@H]1O[C@@H](Oc2c(-c3ccc(O)c(O)c3)oc3cc(O)cc(O)c3c2=O)[C@H](O)[C@H](O)[C@H]1O	-4	27*!	3	-3	-11	21	17
O=c1[nH]c(Nc2ccccc2)cc2ccccc12	8	31*	-6	10	2	9	18
C[C@@H]1O[C@@H](Oc2c(-c3cc(O)c(O)c(O)c3)oc3cc(O)cc(O)c3c2=O)[C@H](O)[C@H](O)[C@H]1O	5	44*	-1	-16	-40	10	22
COC(=O)[C@]12CCCCC=C1N(Cc1ccc(OC)cc1)C(=O)[C@@H]2CC(=O)N1CCC(c2ccccc2)CC1	.	.	.	.	.	-5	.
Cc1nn(-c2ccccc2)c2sc(C(=O)NCc3ccc4c(c3)OCO4)cc12	.	.	.	.	.	-59	.
SMILES	PAFAH1B2 inh	PAFAH1B3 inh	pPAFAH FP inh	HTRA1 inh	PAFAH2 FP inh	mABHD4 FP	PAFAH1B3 conf FP
O=C(COC(=O)C12CC3CC(CC(C3)C1)C2)Nc1ccc2[nH]c(=O)[nH]c2c1	10	-3	1	8	-1	.	.
CCC(NC(=O)c1ccc2c(ccn2Cc2cccc(-c3ccccc3C(=O)O)c2)c1)c1ccccc1 (stereo unspecified)	.	.	.	.	.	-51	.
CC1CCCC(NC(=O)Cc2ccc(Br)cc2)C1C (stereo unspecified)	-1	3	9	-11	-4	-4	.
COc1cc(OC)c2cc(C(=O)N/N=C/c3ccccc3O)[nH]c2c1	11	29*	22	25	9	9	21
COc1nc(OCCNC(=O)Nc2ccccc2)nc(N(C)C)n1	-1	10	-7	3	0	-12	.
O=C1c2cccc3c([N+](=O)[O-])ccc(c23)C(=O)N1Cc1cccnc1	20	47*	.	5	6	5	48*
O=C(O)CCCCCCCCCCCNC(=O)NC12CC3CC(CC(C3)C1)C2	4	26*	0	2	0	1	6
O=C(COC(=O)c1ccc([N+](=O)[O-])s1)c1ccc[nH]1	7	33*	17	24	15	2	26*
COc1cccc(CC(=O)N(Cc2ccccc2)c2ccccc2C(=O)Nc2cc(OC)ccc2OC)c1	.	.	.	.	.	-8	.
COc1ccc(OC)c(Nc2cc3ccccc3c(=O)[nH]2)c1	6	38*	2	6	12	29	15
Cc1ccnc(N2C(=O)c3cccc4c([N+](=O)[O-])ccc(c34)C2=O)c1	1	31*	11	6	5	2	41*
CC1(C)C(=O)OC(c2cccn2-c2ccc([N+](=O)[O-])cc2)C2(CCCCC2)C1=O (stereo unspecified)	1	48*	1	1	-2	-8	5
COc1ccc(Sc2ccccc2CN(C)C)cc1OC	1	3	-4	4	4	-2	.
Cc1cc(NS(=O)(=O)c2ccc(NC(=O)CSc3nnc(SCc4ccc(Cl)cc4)s3)cc2)nc(C)n1	.	.	.	.	.	-31	.
O=C(O)c1ccc(Nc2cccc(F)c2)c([N+](=O)[O-])c1	5	6	4	10	-2	29	.
O=c1c(=Nc2ccccc2O)c(=O)c2ccccc12	10	50*	1	2	7	14	12
Cc1ccc(NC(=S)NNC(=O)CSc2nc3ccccc3c(=O)n2-c2ccc(Cl)cc2)cc1	.	.	.	.	.	-7	.
